Test results taken from ChEMBL document CHEMBL4396897, “Potent 5-Cyano-6-phenyl-pyrimidin-Based Derivatives Targeting DCN1-UBE2M Interaction” (J Med Chem, 2019).
Activity calls are given as the source filed them. The calls are words filed in the database; no cut-off is given here.

Key:
DCN1-like protein 1 [1] = biological target: T1, DCN1-like protein 1 (Homo sapiens, UniProt Q96GG9); assay: Binding affinity to N-terminal His6-tagged recombinant human DCN1 expressed in Escherichia coli BL21-AI assessed as reduction in DCN1-FAM-labelled N-terminal acetylated UBE2M (1 to 12 residues) protein-protein interaction after 30 mins by fluorescence polarization competitive binding assay
T1 sequence (Q96GG9 whole entry, the tested form may be a part): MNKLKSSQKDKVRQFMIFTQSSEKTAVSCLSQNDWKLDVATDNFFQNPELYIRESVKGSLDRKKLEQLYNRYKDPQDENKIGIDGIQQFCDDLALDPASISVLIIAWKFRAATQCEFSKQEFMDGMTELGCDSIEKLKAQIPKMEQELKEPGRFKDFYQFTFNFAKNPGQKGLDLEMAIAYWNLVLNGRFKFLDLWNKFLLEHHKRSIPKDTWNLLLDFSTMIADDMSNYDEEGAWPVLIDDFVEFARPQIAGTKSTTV

DCN1-like protein 1 [2] = biological target: T1, DCN1-like protein 1; assay: Binding affinity to N-terminal GST tagged recombinant human DCN1 (58 to 259 residues) expressed in Escherichia coli BL21(DE3) assessed as reduction in DCN1-FAM-labelled N-terminal acetylated UBE2M (1 to 21 residues) protein-protein interaction after 30 mins by HTRF assay
KYSE-70 cell line = assay: Antiproliferative activity against human KYSE-70 after 72 hrs by MTT assay; type: functional, cell-based; settings: KYSE-70, 72 h
Summary of the method: (§1)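 MTT viability assay: cells seeded at 2~5×10^3 per well, exposed to serial dilutions of compound for 72h, then MTT (5 mg/mL in PBS) added for 4h at 37°C. Formazan dissolved in DMSO and read at 490nm. IC50 reported as mean ± SD of three independent experiments.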

PC-9 = assay: Antiproliferative activity against human PC9 by MTT assay; type: functional, cell-based; summary of the method: as §1
SMMC-7721 = assay: Antiproliferative activity against human SMMC7721 after 72 hrs by MTT assay; type: functional, cell-based; settings: SMMC-7721, 72 h; summary of the method: as §1
PC-3 = assay: Antiproliferative activity against human PC3 after 72 hrs by MTT assay; type: functional, cell-based; settings: PC-3, 72 h; summary of the method: as §1
MCF7 = assay: Antiproliferative activity against human MCF7 after 72 hrs by MTT assay; type: functional, cell-based; settings: MCF7, 72 h; summary of the method: as §1
[3] = biological target: DCN1-like protein 1/NEDD8-conjugating enzyme Ubc12 (Homo sapiens) (UniProt Q96GG9+P61081); assay: Inhibition of DCN1-UBE2M protein-protein interaction in human NCI-H1975 cells assessed as stabilization of DCN1 at 10 uM incubated for 5 hrs at 53 degC by cellular thermal shift assay; type: cell-based
Chain of DCN1-like protein 1/NEDD8-conjugating enzyme Ubc12 (Homo sapiens) (P61081 whole entry, looked up): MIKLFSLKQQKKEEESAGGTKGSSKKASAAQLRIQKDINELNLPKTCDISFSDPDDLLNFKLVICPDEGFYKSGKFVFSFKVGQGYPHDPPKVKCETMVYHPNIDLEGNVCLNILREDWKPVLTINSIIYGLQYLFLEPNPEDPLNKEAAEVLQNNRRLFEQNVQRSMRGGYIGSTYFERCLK
Chain of DCN1-like protein 1/NEDD8-conjugating enzyme Ubc12 (Homo sapiens) (Q96GG9 whole entry, looked up): as the sequence (Q96GG9 whole entry, the tested form may be a part) above
Summary of the method: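 H1975 cells exposed to 10µM compound or 1‰ DMSO for 3-5h (5h in legend), collected, aliquoted and heated 10 min across 43–61°C. Cells lysed by three liquid-nitrogen freeze-thaw cycles and centrifuged at 12,000×g for 20 min. Soluble DCN1 in supernatant quantified by Western blot band intensity; at least three experiments.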

SMILES | IC50 (DCN1-like protein 1 [1]) [µM] | IC50 (DCN1-like protein 1 [2]) [µM] | IC50 (KYSE-70 cell line) [µM] | IC50 (PC-9) [µM] | IC50 (SMMC-7721) [µM] | IC50 (PC-3) [µM] | IC50 (MCF7) [µM] | inhibition [3]
C#CCSc1nc(Sc2nnc(C)s2)c(C#N)c(-c2cc(OC)c(OC)c(OC)c2)n1 | 0.153 | 0.134 |  |  |  |  |  | 
C#CCSc1nc(Sc2nc(C)c(C)s2)c(C#N)c(-c2cc(OC)c(OC)c(OC)c2)n1 | > 10 | > 10 | > 20 | > 20 | > 20 | > 20 | > 20 | 
C#CCSc1nc(Sc2nccs2)c(C#N)c(-c2ccc[nH]2)n1 | > 20 | > 10 | > 20 | > 20 | > 20 | > 20 | > 20 | 
C#CCSc1nc(Sc2nnnn2CCN(C)C)c(C#N)c(-c2ccc3oc(=O)ccc3c2)n1 | 0.666 | 0.815 |  |  |  |  |  | 
C#CCSc1nc(Sc2nccs2)c(C#N)c(-c2ccc(Cl)c(Cl)c2)n1 | 0.063 | 0.112 |  |  |  |  |  | 
C#CCSc1nc(Sc2nccs2)c(C#N)c(-c2cccc(Cl)c2)n1 | 0.362 | 0.14 |  |  |  |  |  | 
C#CCSc1nc(Sc2nnnn2C)c(C#N)c(-c2ccc(Cl)cc2)n1 | 0.0785 | 0.102 |  |  |  |  |  | 
C#CCSc1nc(Sc2nnnn2CCN(C)C)c(C#N)c(-c2cccc(Cl)c2)n1 | 0.106 | 0.38 | 5.32 | 6.48 | 8.64 | 3.54 | 4.12 | 
C#CCSc1nc(-c2cc(OC)c(OC)c(OC)c2)c(C#N)c(N2CCNCC2)n1 | > 10 | > 5 |  |  |  |  |  | 
C#CCSc1nc(Sc2nc(C)cs2)c(C#N)c(-c2cc(OC)c(OC)c(OC)c2)n1 | > 10 | > 10 | > 20 | > 20 | > 20 | > 20 | > 20 | inactive
C#CCSc1nc(-c2cc(OC)c(OC)c(OC)c2)c(C#N)c(N2CCSCC2)n1 | > 10 | > 5 |  |  |  |  |  | 
C#CCSc1nc(Sc2nnnn2CCN(C)C)c(C#N)c(-c2ccc(Cl)c(Cl)c2)n1 | 0.391 | 0.172 |  |  |  |  |  | 
C#CCSc1nc(Sc2nnnn2CCN(C)C)c(C#N)c(-c2ccc(C)cc2)n1 | 0.109 | 0.12 |  |  |  |  |  | 
C#CCSc1nc(Sc2nccn2C)c(C#N)c(-c2cc(OC)c(OC)c(OC)c2)n1 | > 10 | > 2.5 |  |  |  |  |  | 
C#CCSc1nc(Sc2nnnn2CCN(C)C)c(C#N)c(-c2ccc(Cl)cc2)n1 | 0.0635 | 0.123 | 6.56 | 5.3 | 7.34 | 7.17 | 6.18 | 
C#CCSc1nc(Sc2nnnn2C)c(C#N)c(-c2cc(OC)c(OC)c(OC)c2)n1 | 0.36 | 0.25 |  |  |  |  |  | 
C#CCSc1nc(Sc2nccs2)c(C#N)c(-c2cc(OC)c(OC)c(OC)c2)n1 | 0.141 | 0.077 |  |  |  |  |  | 
C#CCSc1nc(Sc2nccs2)c(C#N)c(-c2ccc3oc(=O)ccc3c2)n1 | 0.789 | 0.202 |  |  |  |  |  | 
C#CCSc1nc(Sc2nnnn2C)c(C#N)c(-c2c[nH]c3ccccc23)n1 | > 20 | > 10 |  |  |  |  |  | 
C#CCSc1nc(Sc2nnnn2C)c(C#N)c(-c2ccc[nH]2)n1 | > 20 | > 10 |  |  |  |  |  | 
C#CCSc1nc(Sc2nccs2)c(C#N)c(-c2ccc(Br)cc2)n1 | 0.552 | 0.189 | 10.9 | 12.1 | 3.99 | 8.53 | 11.6 | 
C#CCSc1nc(Nc2ccc(OC)cc2)c(C#N)c(-c2cc(OC)c(OC)c(OC)c2)n1 | > 10 | > 10 |  |  |  |  |  | 
C#CCSc1nc(Sc2nnnn2C)c(C#N)c(-c2cccc(OC)c2)n1 | 3.15 | 1.02 |  |  |  |  |  | 

SMILES | IC50 (DCN1-like protein 1 [1]) [µM] | IC50 (DCN1-like protein 1 [2]) [µM] | IC50 (KYSE-70 cell line) [µM] | IC50 (PC-9) [µM] | IC50 (SMMC-7721) [µM] | IC50 (PC-3) [µM] | IC50 (MCF7) [µM] | inhibition [3]
C#CCSc1nc(Sc2nnnn2C)c(C#N)c(-c2ccc(C(C)C)cc2)n1 | 1.09 | 0.369 |  |  |  |  |  | 
C#CCSc1nc(Sc2nccs2)c(C#N)c(-c2ccncc2)n1 | 1.48 | 1.06 |  |  |  |  |  | 
C#CCSc1nc(Sc2ccc(N)s2)c(C#N)c(-c2cc(OC)c(OC)c(OC)c2)n1 | 0.196 | 0.066 |  |  |  |  |  | 
N#Cc1c(Sc2nccs2)nc(SCc2cn(Cc3ccccc3)nn2)nc1-c1ccc(Cl)cc1 | > 10 | > 10 |  |  |  |  |  | 
C#CCSc1nc(Sc2nnnn2C)c(C#N)c(-c2ccc(Cl)c(Cl)c2)n1 | 0.943 | 0.339 |  |  |  |  |  | 
C#CCSc1nc(Sc2nnc(N)s2)c(C#N)c(-c2cc(OC)c(OC)c(OC)c2)n1 | 0.821 | 0.107 |  |  |  |  |  | 
CCCSc1nc(Sc2nccs2)c(C#N)c(-c2ccc(Cl)cc2)n1 | > 10 | > 10 |  |  |  |  |  | 
C=CCSc1nc(Sc2nccs2)c(C#N)c(-c2ccc(Cl)cc2)n1 | > 10 | > 10 |  |  |  |  |  | 
C#CCSc1nc(Sc2nccs2)c(C#N)c(-c2ccc(Cl)cc2)n1 | 0.0366 | 0.096 | 5.35 | 4.13 | 6.04 | 3.62 | 3.23 | 
C#CCSc1nc(Sc2nnnn2C)c(C#N)c(-c2ccccc2)n1 | > 20 | > 20 |  |  |  |  |  | 
C#CCSc1nc(-c2cc(OC)c(OC)c(OC)c2)c(C#N)c(N2CCCCC2)n1 | > 10 | > 5 |  |  |  |  |  | 
C#CCSc1nc(Sc2nnnn2C)c(C#N)c(-c2cccc(Cl)c2)n1 | 0.644 | 0.291 |  |  |  |  |  | 
C#CCSc1nc(Sc2nc[nH]n2)c(C#N)c(-c2cc(OC)c(OC)c(OC)c2)n1 | 1.22 | > 5 | > 20 | > 20 | > 20 | > 20 | > 20 | 
C#CCSc1nc(Sc2nc3ccccc3s2)c(C#N)c(-c2cc(OC)c(OC)c(OC)c2)n1 | > 10 | > 5 | > 20 | > 20 | > 20 | > 20 | > 20 | 
C#CCSc1nc(Nc2nnnn2C)c(C#N)c(-c2cc(OC)c(OC)c(OC)c2)n1 | > 10 | > 10 |  |  |  |  |  | 
C=CC(=O)Nc1ccccc1CN(C(=O)Nc1cccc(C(F)(F)F)c1)C1CCN(C(C)CCC)CC1 (centres undefined) |  |  | 17.9 | 5.59 | 16.2 | 25.3 | 10.2 | 
C#CCSc1nc(Sc2ccccn2)c(C#N)c(-c2cc(OC)c(OC)c(OC)c2)n1 | > 10 | > 2.5 | > 10 | > 20 | > 20 | > 10 | > 10 | 
C#CCSc1nc(Sc2nnnn2CCN(C)C)c(C#N)c(-c2cc(OC)c(OC)c(OC)c2)n1 | 0.591 | 0.199 |  |  |  |  |  | 
C#CCSc1nc(Sc2nnnn2C)c(C#N)c(-c2cccs2)n1 | > 20 | > 10 |  |  |  |  |  | 
C#CCSc1nc(-c2cc(OC)c(OC)c(OC)c2)c(C#N)c(N2CCOCC2)n1 | > 10 | > 10 |  |  |  |  |  | 
C#CCSc1nc(Nc2cccc(C(F)(F)F)c2)c(C#N)c(-c2cc(OC)c(OC)c(OC)c2)n1 | > 10 | > 10 |  |  |  |  |  | 
C#CCSc1nc(Sc2nnnn2C)c(C#N)c(-c2ccc3oc(=O)ccc3c2)n1 | 1.25 | 0.82 |  |  |  |  |  | 
